Test results as given in ChEMBL document CHEMBL1687824, “Overexpression of patA and patB, which encode ABC transporters, is associated with fluoroquinolone resistance in clinical isolates of Streptococcus pneumoniae” (2011).
In brackets after ≈: the same amount, converted by molar mass.

Columns and labels:
Assay type in all cases: functional
Streptococcus pneumoniae [1] = assay: Antibacterial activity against fluoroquinolone, dye-resistant Streptococcus pneumoniae by standardized agar doubling dilution method in presence of 20 ug/ml reserpine efflux pump inhibitor
Method in brief: (§1)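 MIC by agar doubling dilution following BSAC guidelines. Strains grown in brain heart infusion broth 24 h at 37°C in 5% CO2. Where an efflux pump inhibitor applies, MIC redetermined with reserpine at 20 μg/ml or sodium orthovanadate at 50 μM. Synergy taken as a fall in MIC of ≥2 dilutions with inhibitor present. Dye resistance defined relative to R6 (both dyes ≥2 dilutions higher).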

Streptococcus pneumoniae [2] = assay: Antibacterial activity against fluoroquinolone, dye-resistant Streptococcus pneumoniae by standardized agar doubling dilution method; method in brief: as §1
Streptococcus pneumoniae [3] = assay: Antibacterial activity against wild type Streptococcus pneumoniae R6 by standardized agar doubling dilution method in presence of 20 ug/ml reserpine efflux pump inhibitor; method in brief: as §1
Streptococcus pneumoniae [4] = assay: Antibacterial activity against wild type Streptococcus pneumoniae M3 NCTC 7466 type 2 by standardized agar doubling dilution method in presence of 20 ug/ml reserpine efflux pump inhibitor; method in brief: as §1
Streptococcus pneumoniae [5] = assay: Antibacterial activity against wild type Streptococcus pneumoniae M4 NCTC 7465 type 1 by standardized agar doubling dilution method in presence of 20 ug/ml reserpine efflux pump inhibitor; method in brief: as §1
Streptococcus pneumoniae [6] = assay: Antibacterial activity against wild type Streptococcus pneumoniae R6 by standardized agar doubling dilution method; method in brief: as §1
Streptococcus pneumoniae [7] = assay: Antibacterial activity against wild type Streptococcus pneumoniae M4 NCTC 7465 type 1 by standardized agar doubling dilution method; method in brief: as §1
Streptococcus pneumoniae [8] = assay: Antibacterial activity against wild type Streptococcus pneumoniae M3 NCTC 7466 type 2 by standardized agar doubling dilution method; method in brief: as §1
Streptococcus pneumoniae [9] = assay: Antibacterial activity against fluoroquinolone-resistant Streptococcus pneumoniae by standardized agar doubling dilution method; method in brief: as §1
Streptococcus pneumoniae [10] = assay: Antibacterial activity against fluoroquinolone-resistant Streptococcus pneumoniae by standardized agar doubling dilution method in presence of 20 ug/ml reserpine efflux pump inhibitor; method in brief: as §1
Streptococcus pneumoniae [11] = assay: Antibacterial activity against dye-resistant Streptococcus pneumoniae by standardized agar doubling dilution method; method in brief: as §1
Streptococcus pneumoniae [12] = assay: Antibacterial activity against dye-resistant Streptococcus pneumoniae by standardized agar doubling dilution method in presence of 20 ug/ml reserpine efflux pump inhibitor; method in brief: as §1
Streptococcus pneumoniae [13] = assay: Antibacterial activity against fluoroquinolone, dye-susceptible Streptococcus pneumoniae by standardized agar doubling dilution method; method in brief: as §1
Streptococcus pneumoniae [14] = assay: Antibacterial activity against fluoroquinolone, dye-susceptible Streptococcus pneumoniae by standardized agar doubling dilution method in presence of 20 ug/ml reserpine efflux pump inhibitor; method in brief: as §1

`CCn1cc(C(=O)O)c(=O)c2cc(F)c(N3CCNCC3)cc21` [NORFLOXACIN] gave an MIC90 (Streptococcus pneumoniae [1]) of 8 µg/mL, an MIC90 (Streptococcus pneumoniae [2]) of 32 µg/mL (≈ 100 µM) and an MIC (Streptococcus pneumoniae [3]) of 2 µg/mL. The MIC (Streptococcus pneumoniae [4]) was 2 µg/mL, the MIC (Streptococcus pneumoniae [5]) was 4 µg/mL and the MIC (Streptococcus pneumoniae [6]) was 4 µg/mL (≈ 12.5 µM). For the same molecule, the MIC (Streptococcus pneumoniae [7]) was 8 µg/mL (≈ 25.1 µM), the MIC (Streptococcus pneumoniae [8]) was 4 µg/mL (≈ 12.5 µM) and the MIC90 (Streptococcus pneumoniae [9]) was 32 µg/mL (≈ 100 µM). The MIC90 (Streptococcus pneumoniae [10]) was 8 µg/mL, the MIC (Streptococcus pneumoniae [11]) was 4 µg/mL (≈ 12.5 µM) and the MIC90 (Streptococcus pneumoniae [11]) was 4 µg/mL (≈ 12.5 µM). The MIC (Streptococcus pneumoniae [12]) was 1 µg/mL, the MIC90 (Streptococcus pneumoniae [12]) was 1 µg/mL and the MIC90 (Streptococcus pneumoniae [13]) was 4 µg/mL (≈ 12.5 µM). It also gave an MIC (Streptococcus pneumoniae [14]) of 1 µg/mL and an MIC90 (Streptococcus pneumoniae [14]) of 1 µg/mL.
